Experimental data as given in ChEMBL document CHEMBL1141692, “Benzimidazole-substituted (3-phenoxypropyl)amines as histamine H3 receptor ligands” (Bioorg Med Chem Lett, 2008).

How the values were obtained:
[1] = target: T1, Histamine H3 receptor (Homo sapiens, UniProt Q9Y5N1); assay: Antagonist activity at human histamine H3 receptor expressed in HEK293 cells assessed as reversal of N-alpha-methylhistamine-induced inhibition of forskolin-stimulated cAMP formation; format: functional, cell-based
T1 sequence (Q9Y5N1 whole entry): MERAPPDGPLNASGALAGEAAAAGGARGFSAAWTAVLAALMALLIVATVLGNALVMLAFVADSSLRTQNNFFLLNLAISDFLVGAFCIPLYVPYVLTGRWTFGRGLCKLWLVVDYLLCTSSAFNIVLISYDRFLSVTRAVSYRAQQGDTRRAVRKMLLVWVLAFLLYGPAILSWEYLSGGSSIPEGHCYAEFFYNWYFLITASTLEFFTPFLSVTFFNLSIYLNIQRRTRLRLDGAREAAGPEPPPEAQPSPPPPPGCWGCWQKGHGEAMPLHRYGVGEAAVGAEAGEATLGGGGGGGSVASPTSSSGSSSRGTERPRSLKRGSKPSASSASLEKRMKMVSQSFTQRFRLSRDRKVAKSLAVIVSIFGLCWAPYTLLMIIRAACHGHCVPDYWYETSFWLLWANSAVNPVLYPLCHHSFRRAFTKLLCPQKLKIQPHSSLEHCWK

[2] = target: Histamine H3 receptor (Mus musculus, UniProt P58406); assay: Binding affinity to mouse histamine H3 receptor
Chain of Histamine H3 receptor (Mus musculus, UniProt P58406) (P58406 whole entry): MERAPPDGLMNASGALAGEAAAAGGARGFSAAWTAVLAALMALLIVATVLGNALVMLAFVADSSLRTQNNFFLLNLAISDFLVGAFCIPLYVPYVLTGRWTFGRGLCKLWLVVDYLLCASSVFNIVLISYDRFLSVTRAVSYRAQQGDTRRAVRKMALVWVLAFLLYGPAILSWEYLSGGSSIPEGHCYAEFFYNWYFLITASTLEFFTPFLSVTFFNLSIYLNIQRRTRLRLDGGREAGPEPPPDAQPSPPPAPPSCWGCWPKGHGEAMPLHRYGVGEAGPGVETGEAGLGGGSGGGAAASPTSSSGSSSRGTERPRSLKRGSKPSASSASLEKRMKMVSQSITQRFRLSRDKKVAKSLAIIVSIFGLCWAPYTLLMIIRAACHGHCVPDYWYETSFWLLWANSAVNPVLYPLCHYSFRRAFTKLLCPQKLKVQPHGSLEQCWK

[3] = target: Cytochrome P450 2D6 (Homo sapiens, UniProt P10635); assay: Inhibition of CYP2D6 in human liver microsomes up to 30 uM by microtiter plate assay; format: ADME, Microsome
Chain of Cytochrome P450 2D6 (P10635 whole entry): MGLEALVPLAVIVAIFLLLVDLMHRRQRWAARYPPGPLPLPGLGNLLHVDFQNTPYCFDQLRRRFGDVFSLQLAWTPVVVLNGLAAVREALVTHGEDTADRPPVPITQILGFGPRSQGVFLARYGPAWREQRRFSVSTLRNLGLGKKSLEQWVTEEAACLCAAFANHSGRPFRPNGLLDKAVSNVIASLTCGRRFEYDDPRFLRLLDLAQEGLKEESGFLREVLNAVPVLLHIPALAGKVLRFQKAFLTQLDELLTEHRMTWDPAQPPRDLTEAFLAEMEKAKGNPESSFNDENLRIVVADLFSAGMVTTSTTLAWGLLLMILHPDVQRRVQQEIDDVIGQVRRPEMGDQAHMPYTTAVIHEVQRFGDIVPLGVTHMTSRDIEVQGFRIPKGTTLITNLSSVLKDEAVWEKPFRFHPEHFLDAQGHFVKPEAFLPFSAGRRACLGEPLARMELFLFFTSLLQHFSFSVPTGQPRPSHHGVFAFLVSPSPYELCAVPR

[4] = Cmax (0 to 6 hrs) in rat at 10 mg/kg, po; format: ADME, organism-based; design: dose 10 mg/kg, route oral; conditions: in vivo
In short: (§1)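 Oral dosing in rat at 10 mg/kg in methyl cellulose, n = 2, in a high-throughput PK assay. Plasma was sampled over 0–6 h time points to give AUC and Cmax.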

[5] = target: T1, Histamine H3 receptor; assay: Displacement of [3H]N-alpha-methylhistamine from human histamine H3 receptor expressed in HEK cells by scintillation counting; format: cell-based, HEK293
In short: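 Membranes (P2 pellet) from rHu H3–HEK cells were incubated in 50 mM Tris–HCl, pH 7.4, with 1 nM [3H]N-α-methylhistamine (82 Ci/mmol). Compounds were tested at half-log steps over a five-log range. Nonspecific binding was defined with 10^-5 M thioperamide. Incubation ran 30 min at 30 °C, then mixtures were filtered on PEI-soaked GF/B filters, washed three times and counted. Ki was taken from nonlinear curve fits.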

[6] = AUC (0 to 6 hrs) in rat at 10 mg/kg, po; format: ADME, organism-based; design: time < 6 hr, dose 10 mg/kg, route oral; conditions: plasma; in short: as §1
[7] = target: Voltage-gated inwardly rectifying potassium channel KCNH2 (Homo sapiens, UniProt Q12809); assay: Rubidium efflux through human ERG at 5 ug/mL pre-equilibrated for 30 mins by flame atomic absorbance spectroscopy
Chain of Voltage-gated inwardly rectifying potassium channel KCNH2 (Q12809 whole entry): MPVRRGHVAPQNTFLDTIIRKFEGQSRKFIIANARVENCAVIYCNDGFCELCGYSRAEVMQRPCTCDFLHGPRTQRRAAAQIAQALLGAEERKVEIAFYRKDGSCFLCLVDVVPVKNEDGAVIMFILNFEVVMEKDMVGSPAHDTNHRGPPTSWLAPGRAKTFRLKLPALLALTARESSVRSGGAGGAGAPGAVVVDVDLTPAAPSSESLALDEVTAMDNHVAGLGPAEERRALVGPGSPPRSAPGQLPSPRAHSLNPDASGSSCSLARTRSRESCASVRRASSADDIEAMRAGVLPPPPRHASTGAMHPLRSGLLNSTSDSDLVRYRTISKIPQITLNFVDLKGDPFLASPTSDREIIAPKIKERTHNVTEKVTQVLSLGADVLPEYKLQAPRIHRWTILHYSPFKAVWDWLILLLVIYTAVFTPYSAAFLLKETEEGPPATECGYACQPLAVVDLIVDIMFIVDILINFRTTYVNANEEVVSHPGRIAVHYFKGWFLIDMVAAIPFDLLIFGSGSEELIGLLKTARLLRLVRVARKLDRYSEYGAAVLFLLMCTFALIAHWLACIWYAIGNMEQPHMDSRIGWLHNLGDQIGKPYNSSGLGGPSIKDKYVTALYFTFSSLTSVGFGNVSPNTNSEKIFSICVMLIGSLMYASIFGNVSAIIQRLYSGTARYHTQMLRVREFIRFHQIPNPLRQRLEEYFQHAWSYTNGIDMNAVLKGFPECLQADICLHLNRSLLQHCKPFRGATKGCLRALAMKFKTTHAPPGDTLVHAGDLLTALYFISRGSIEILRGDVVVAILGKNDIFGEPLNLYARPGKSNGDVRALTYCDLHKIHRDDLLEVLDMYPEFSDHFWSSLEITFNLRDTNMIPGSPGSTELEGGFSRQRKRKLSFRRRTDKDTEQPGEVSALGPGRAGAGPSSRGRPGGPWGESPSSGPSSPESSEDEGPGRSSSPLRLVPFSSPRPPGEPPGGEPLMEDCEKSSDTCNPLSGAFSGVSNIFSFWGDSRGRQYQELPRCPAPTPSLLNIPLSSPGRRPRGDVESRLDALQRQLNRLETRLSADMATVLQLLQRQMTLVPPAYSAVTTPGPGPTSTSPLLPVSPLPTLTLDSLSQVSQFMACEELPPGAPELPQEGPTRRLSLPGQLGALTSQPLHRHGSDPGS

[8] = target: Cytochrome P450 3A4 (Homo sapiens, UniProt P08684); assay: Inhibition of CYP3A4 in human liver microsomes up to 30 uM by microtiter plate assay; format: ADME, Microsome
Chain of Cytochrome P450 3A4 (P08684 whole entry): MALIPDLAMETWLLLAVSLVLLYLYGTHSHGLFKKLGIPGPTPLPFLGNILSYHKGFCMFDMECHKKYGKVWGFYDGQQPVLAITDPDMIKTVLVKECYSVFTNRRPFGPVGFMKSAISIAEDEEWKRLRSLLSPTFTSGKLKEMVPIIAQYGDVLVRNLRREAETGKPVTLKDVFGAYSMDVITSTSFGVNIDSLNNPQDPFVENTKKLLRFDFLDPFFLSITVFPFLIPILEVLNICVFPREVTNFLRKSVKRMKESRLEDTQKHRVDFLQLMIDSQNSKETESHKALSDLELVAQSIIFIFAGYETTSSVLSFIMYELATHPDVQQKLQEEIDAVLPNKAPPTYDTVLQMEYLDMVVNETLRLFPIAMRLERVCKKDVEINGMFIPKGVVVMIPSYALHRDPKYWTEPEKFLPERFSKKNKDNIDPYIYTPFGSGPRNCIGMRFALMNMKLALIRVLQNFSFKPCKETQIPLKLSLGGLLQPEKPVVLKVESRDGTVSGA

Row | Ki [5] | SMILES | also measured
1 | 1.2 nM | Fc1ccc2c(c1)nc(-c1ccccn1)n2-c1ccc(OCCCN2CCCCC2)cc1 | Ki [1]: 0.1 nM; Ki [2]: 1.8 nM; Activity [3]: Not Active; Cmax [4]: 393 ng/mL; AUC(0-t) at 6 h [6]: 2030 ng·h/mL; Rb efflux [7]: 70%; Activity [8]: Not Active
2 | 8 nM | Fc1ccc2c(c1)[nH]c(=S)n2-c1ccc(OCCCN2CCCCC2)cc1 | 
3 | 2.6 nM | CCSc1nc2cc(F)ccc2n1-c1ccc(OCCCN2CCCCC2)cc1 | 
4 | 11 nM | CC1CC(C)CN(CCCOc2ccc(-n3c(-c4ccccn4)nc4cc(F)ccc43)cc2)C1 (stereo not drawn) | 
5 | 3.6 nM | CN1CCCN(CCCOc2ccc(-n3c(-c4ccccn4)nc4cc(F)ccc43)cc2)CC1 | 
6 | 20 nM | Fc1ccc2c(c1)nc(-c1ccccn1)n2-c1ccc(OCCCN2CCSC2)cc1 | Rb efflux [7]: 42%
7 | 5.3 nM | Fc1ccc2c(c1)nc(-c1ccccn1)n2-c1ccc(OCCCN2CCCCCC2)cc1 | 
8 | 1.2 nM | Fc1ccc2c(c1)nc(-c1ccccn1)n2-c1ccc(OCCCN2CCCC2)cc1 | 
9 | 5.1 nM | C[C@@H]1CC[C@@H](C)N1CCCOc1ccc(-n2c(-c3ccccn3)nc3cc(F)ccc32)cc1 | 
10 | 13 nM | CN1CCN(CCCOc2ccc(-n3c(-c4ccccn4)nc4cc(F)ccc43)cc2)CC1 | 
11 | 16 nM | COC(=O)C1CCN(CCCOc2ccc(-n3c(-c4ccccn4)nc4cc(F)ccc43)cc2)CC1 | Rb efflux [7]: 49%
12 | 20 nM | NC(=O)C1CCN(CCCOc2ccc(-n3c(-c4ccccn4)nc4cc(F)ccc43)cc2)CC1 | 
13 | 8.7 nM | O=c1[nH]c2cc(F)ccc2n1-c1ccc(OCCCN2CCCCC2)cc1 | 
14 | 15 nM | CCOc1nc2cc(F)ccc2n1-c1ccc(OCCCN2CCCCC2)cc1 | 
15 | 2 nM | Fc1ccc2c(c1)nc(-c1ccccn1)n2-c1ccc(OCCCN2CCC(Cc3ccccc3)CC2)cc1 | 
16 | 713 nM | Fc1ccc2c(c1)nc(-c1ccccn1)n2-c1ccc(OCCCN2Cc3cccc4cccc(c34)C2)cc1 | 
17 | 101 nM | CNCCCOc1ccc(-n2c(-c3ccccn3)nc3cc(F)ccc32)cc1 | 
18 | 3.4 nM | Fc1ccc2c(c1)nc(-c1ccccn1)n2-c1ccc(OCCCN2CCOCC2)cc1 | Rb efflux [7]: 62%
19 | 107 nM | Fc1ccc2c(c1)nc(-c1ccccn1)n2-c1ccc(OCCCN2CCc3ccccc3C2)cc1 | Rb efflux [7]: 94%
20 | 1.8 nM | OC1CCN(CCCOc2ccc(-n3c(-c4ccccn4)nc4cc(F)ccc43)cc2)CC1 | Rb efflux [7]: 16%
21 | 11 nM | NC(=O)C1CCCN(CCCOc2ccc(-n3c(-c4ccccn4)nc4cc(F)ccc43)cc2)C1 (stereo not drawn) | 
